Test results from ChEMBL document CHEMBL1156256, “Poly(ethylene glycol) (PEG-400) as an alternative reaction solvent for the synthesis of some new 1-(4-(4'-chlorophenyl)-2-thiazolyl)-3-aryl-5-(2-butyl-4-chloro-1H-imidazol-5yl)-2-pyrazolines and their in vitro antimicrobial evaluation” (2010).
In brackets after ≈: the same amount, converted by molar mass.

Legend:
Escherichia coli = assay: Antibacterial activity against Escherichia coli MTCC 2939 after 24 hrs by agar diffusion method; assay type: functional; conditions: for MIC: Escherichia coli, MTCC 2939, 24 h
Outline: (§1)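 Agar well diffusion following NCCLS. Bacteria kept on nutrient agar slants at 37 ± 0.5 °C for 24 h. Nutrient agar plates seeded with 0.1 mL of culture suspension in 0.85% sterile saline (10⁵ CFU/mL). Plates incubated at 37 ± 0.5 °C for 24 h. Zone of inhibition recorded in mm, and MIC noted. 1% DMSO used as control.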

Salmonella enterica = assay: Antibacterial activity against Salmonella typhi MTCC 98 after 24 hrs by agar diffusion method; assay type: functional, Salmonella enterica subsp. enterica serovar Typhi; conditions: for MIC: Salmonella enterica, MTCC 98, 24 h
Outline: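 NCCLS agar diffusion. Strain kept on nutrient agar slant at 37 ± 0.5 °C for 24 h. Nutrient agar plates seeded with 0.1 mL of a 10⁵ CFU/mL suspension in sterile 0.85% saline. Plates incubated at 37 ± 0.5 °C for 24 h. Read-out: zone of inhibition (mm) and MIC.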

Staphylococcus aureus = assay: Antibacterial activity against Staphylococcus aureus MTCC 96 after 24 hrs by agar diffusion method; assay type: functional; conditions: for MIC: Staphylococcus aureus, MTCC 96, 24 h; outline: as §1
Bacillus subtilis = assay: Antibacterial activity against Bacillus subtilis MTCC 441 after 24 hrs by agar diffusion method; assay type: functional; conditions: for MIC: Bacillus subtilis, MTCC 441, 24 h; outline: as §1
Aspergillus niger = assay: Antifungal activity against Aspergillus niger MTCC 281 after 24 to 48 hrs by agar diffusion method; assay type: functional; conditions: for MIC: Aspergillus niger, MTCC 281
Outline: (§2)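 Fungi grown on potato dextrose agar slants at 27 ± 0.2 °C for 24–48 h until sporulation. Spores suspended in sterile water with 1% Tween-80 and counted by haemocytometer (10⁶ CFU/mL). 0.1 mL spread on 2% agar PDA plates and held at 27 °C for 12 h. Wells then received 0.1 mL of compound at graded concentrations for MIC. Plates refrigerated 20 min for diffusion, then incubated at 27 ± 0.2 °C for […]. Zone read in mm. 1% DMSO used as control.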

Trichoderma viride = assay: Antifungal activity against Trichoderma viride MTCC 167 after 24 to 48 hrs by agar diffusion method; assay type: functional; conditions: for MIC: Trichoderma viride, MTCC 167; outline: as §2
Penicillium chrysogenum = assay: Antifungal activity against Penicillium chrysogenum MTCC 160 after 24 to 48 hrs by agar diffusion method; assay type: functional; conditions: for MIC: Penicillium chrysogenum, MTCC 160; outline: as §2
Candida albicans = assay: Antifungal activity against Candida albicans MTCC 183 after 24 to 48 hrs by agar diffusion method; assay type: functional; conditions: for MIC: Candida albicans, MTCC 183; outline: as §2
Fusarium verticillioides = assay: Antifungal activity against Fusarium moniliforme MTCC 156 after 24 to 48 hrs by agar diffusion method; assay type: functional; conditions: for MIC: Fusarium verticillioides, MTCC 156; outline: as §2

Compound | inhibition zone (IZ) (Escherichia coli) [mm] | MIC (Escherichia coli) [µg/mL] | inhibition zone (IZ) (Salmonella enterica) [mm] | MIC (Salmonella enterica) [µg/mL] | inhibition zone (IZ) (Staphylococcus aureus) [mm] | MIC (Staphylococcus aureus) [µg/mL] | inhibition zone (IZ) (Bacillus subtilis) [mm] | MIC (Bacillus subtilis) [µg/mL] | inhibition zone (IZ) (Aspergillus niger) [mm] | MIC (Aspergillus niger) [µg/mL] | inhibition zone (IZ) (Trichoderma viride) [mm] | MIC (Trichoderma viride) [µg/mL] | inhibition zone (IZ) (Penicillium chrysogenum) [mm] | MIC (Penicillium chrysogenum) [µg/mL] | inhibition zone (IZ) (Candida albicans) [mm] | MIC (Candida albicans) [µg/mL] | inhibition zone (IZ) (Fusarium verticillioides) [mm] | MIC (Fusarium verticillioides) [µg/mL]
CCCCc1nc(Cl)c(C2CC(c3cc(C)cc(I)c3O)=NN2c2nc(-c3ccc(Cl)cc3)cs2)[nH]1 (stereo not given) | 14 | 50 (≈ 76.6 µM) | 15 | 25 (≈ 38.3 µM) | 15 | 25 (≈ 38.3 µM) | 12 | 50 (≈ 76.6 µM) | 14 | 25 (≈ 38.3 µM) | 14 | 25 (≈ 38.3 µM) | 12 | 25 (≈ 38.3 µM) | 11 | 50 (≈ 76.6 µM) | 10 | 50 (≈ 76.6 µM)
CCCCc1nc(Cl)c(C2CC(c3ccc(OC)cc3)=NN2c2nc(-c3ccc(Cl)cc3)cs2)[nH]1 (stereo not given) | 16 | 25 (≈ 47.5 µM) | 14 | 50 (≈ 95 µM) | 18 | 25 (≈ 47.5 µM) | 16 | 25 (≈ 47.5 µM) | 16 | 25 (≈ 47.5 µM) | 14 | 25 (≈ 47.5 µM) | 12 | 50 (≈ 95 µM) | 14 | 25 (≈ 47.5 µM) | 12 | 25 (≈ 47.5 µM)
CCCCc1nc(Cl)c(C2CC(c3cc(Cl)ccc3O)=NN2c2nc(-c3ccc(Cl)cc3)cs2)[nH]1 (stereo not given) | 18 | 25 (≈ 45.7 µM) | 12 | 50 (≈ 91.4 µM) | 16 | 25 (≈ 45.7 µM) | 18 | 25 (≈ 45.7 µM) | 16 | 25 (≈ 45.7 µM) | 15 | 25 (≈ 45.7 µM) | 12 | 25 (≈ 45.7 µM) | 16 | 25 (≈ 45.7 µM) | 15 | 25 (≈ 45.7 µM)
CCCCc1nc(Cl)c(C2CC(c3cc(Cl)c(C)c(Br)c3O)=NN2c2nc(-c3ccc(Cl)cc3)cs2)[nH]1 (stereo not given) | 15 | 25 (≈ 39.1 µM) | 12 | 50 (≈ 78.1 µM) | 11 | 50 (≈ 78.1 µM) | 18 | 25 (≈ 39.1 µM) | 15 | 25 (≈ 39.1 µM) | 16 | 50 (≈ 78.1 µM) | 9 | 50 (≈ 78.1 µM) | 12 | 50 (≈ 78.1 µM) | 15 | 25 (≈ 39.1 µM)
CCCCc1nc(Cl)c(C2CC(c3cc(Cl)c(C)c(I)c3O)=NN2c2nc(-c3ccc(Cl)cc3)cs2)[nH]1 (stereo not given) | 18 | 25 (≈ 36.4 µM) | 16 | 25 (≈ 36.4 µM) | 14 | 50 (≈ 72.8 µM) | 19 | 25 (≈ 36.4 µM) | 14 | 25 (≈ 36.4 µM) | 12 | 25 (≈ 36.4 µM) | 15 | 25 (≈ 36.4 µM) | 13 | 25 (≈ 36.4 µM) | 14 | 25 (≈ 36.4 µM)
